Data on one compound can be found in ChEMBL document CHEMBL4765243, “Discovery of Novel Bromophenol-Thiosemicarbazone Hybrids as Potent Selective Inhibitors of Poly(ADP-ribose) Polymerase-1 (PARP-1) for Use in Cancer” (J Med Chem, 2019).

The source made the active and inactive calls. The rule behind the calls is not given here. Bounds are passed on as bounds.

Series [1] in a line: Cmax in Sprague-Dawley rat at 10 mg/kg, po by LC/MS/MS analysis. It is filed as ADME, organism-based. More on the design: route oral, dose 10 mg/kg. The following applies: in vivo. A digest of the protocol:
(§1)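 Male Sprague-Dawley rats, 4 per group, dosed once orally at 10 mg/kg or intravenously at 2 mg/kg. Blood taken from the saphenous vein for plasma. Drug levels measured by LC-MS-MS, with parameters derived by noncompartmental analysis.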

Series [2] concerns the target T1, Poly [ADP-ribose] polymerase 1 (Homo sapiens, UniProt P09874). As to the kind of experiment: Inhibition of human recombinant GST-tagged PARP-1 expressed in Escherichia coli assessed as reduction in NAD+-dependent ADP ribosylation incubated for 30 mins in presence and NAD by resazurin dye based fluorescence analysis. For orientation: Alamar Blue is a resazurin reagent that responds to reducing activity.

Series [3] is described as follows: Total plasma clearance in Sprague-Dawley rat at 2 mg/kg, iv by LC/MS/MS analysis. The class given is ADME, organism-based. A digest of the protocol: as §1
Series [4] has as its system SK-OV-3. As to the kind of experiment: Induction of autophagy in human SKOV3 cells assessed as increase in fluorescence intensity t 10 uM incubated for 48 hrs by immunofluorescence analysis. The class given is functional, cell-based. A digest of the protocol: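 SK-OV-3 cells on glass coverslips infected with Ad-mCherry-GFP-LC3B for 24 h. Cells then treated at 10 µM for 48 h, fixed in 4% paraformaldehyde and examined by fluorescence microscopy.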

Series [5] is described as follows: Toxicity in Balb/c nude mouse xenografted with human SKOV3 cells assessed as change in body weight at 25 mg/kg, po for 21 days and measured every third day. It is filed as organism-based. The following applies: in vivo, 504 h, time 21 day. In a few lines: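 Female BALB/c nu/nu mice, 6-8 weeks old, kept under SPF conditions. Each received 5×10^6 SK-OV-3 cells s.c. At 80–120 mm3 tumour volume, mice were split into four groups (n=6). […] Caliper measurement every three days; volume = X × (Y2/2).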
In general terms: In xenograft studies the graft and the host belong to different species.

Series [6] is described as follows: Cytotoxicity against human HL7702 cells assessed as cell growth inhibition at 20 uM incubated for 48 hrs by MTT assay relative to control. The class given is cell-based. The following applies: HL7702 (L02) cells. (In general: Tetrazolium dyes change colour on reduction, which living cells bring about.)
The subject of series [7] is SK-OV-3. As to the kind of experiment: Induction of apoptosis in human SKOV3 cells assessed as decrease in Bcl-2 expression at 2.5 to 10 uM incubated for 48 hrs by western blot analysis. The class given is functional, cell-based. The settings on record: dose 2.5-10 µM.
A short description of series [8]: Subacute toxicity in SPF Kunming mouse assessed as change in heart at 1000 mg/kg, po administered for 14 days by H and E staining based microscopic analysis. The class given is organism-based. The settings on record: in vivo, 336 h, time 14 day. In a few lines:
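Twenty SPF Kunming mice (18 - 22 g), half male and half female, randomised into 2 groups of 5 males + 5 females. Treated group dosed orally at 1000 mg/kg once daily for 14 days. Death, clinical signs and body weight monitored. After 14 days: isoflurane anaesthesia, decapitation, tissues collected for H&E histology.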

Series [9] concerns SK-OV-3. As to the kind of experiment: Induction of apoptosis in human SKOV3 cells at 2.5 to 10 uM incubated for 48 hrs by annexin V-FITC/PI based flow cytometric analysis. The following applies: dose 2.5-10 µM. It is filed as functional, cell-based. A digest of the protocol: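 SK-OV-3 cells treated 48 h, then harvested, stained with Annexin V/PI and analysed by flow cytometry.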

Series [10] has as its system SK-OV-3. As to the kind of experiment: Induction of ROS generation in human SKOV3 cells assessed as fold increase in ROS level at 5 uM incubated for 48 hrs by DCFH-DA staining based flow cytometry relative to control. The class given is functional.
Series [11] concerns the target T1, Poly [ADP-ribose] polymerase 1. As to the kind of experiment: Inhibition of PARP-1 in human SKOV3 cells assessed as decrease in MCM6 protein expression level at 2.5 to 10 uM incubated for 48 hrs by western blot analysis. It is filed as cell-based. The following applies: SK-OV-3, dose 2.5-10 µM. In a few lines: (§2)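 SK-OV-3 cells were grown in McCOY's 5A, seeded in 6-well plates and treated for 48 h. Lysate proteins were separated by 8-15 % SDS-PAGE and transferred to PVDF membranes. Membranes were blocked in 5 % nonfat milk, probed with primary antibody overnight at 4 °C and with HRP secondary antibody for 1 h at room temperature, then detected by enhanced chemiluminescence. Images are representative of 3 independent experiments.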

Series [12] is described as follows: Acute toxicity in SPF Kunming mouse assessed as lethal dose administered orally as single dose and measured upto 14 days post drug administration. The following applies: in vivo, po, time <=14 day. A digest of the protocol:
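Single oral dose groups at 0 (physiological saline blank, equal volume), 100, 500 and 1000 mg/kg. Mice housed with free access to water and food in stainless cages, 25 ± 1 °C, 12-h light/dark cycle. Survival, body weight and abnormalities recorded up to 14 days post-treatment.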

The subject of series [13] is SK-OV-3. As to the kind of experiment: Induction of autophagy in human SKOV3 cells assessed as increase in Atg-14 protein level at 10 uM incubated for 48 hrs by western blot analysis. It is filed as functional, cell-based. In a few lines: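 SK-OV-3 cells seeded in 6-well plates, treated 48 h. Protein lysates separated on 8-15 % SDS-PAGE and transferred to PVDF. Membranes blocked in 5 % nonfat milk, probed with primary antibody overnight at 4 °C, then secondary antibody 1 h at room temperature. Bands detected by enhanced chemiluminescence.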

The target of series [14] is T1, Poly [ADP-ribose] polymerase 1. As to the kind of experiment: Inhibition of PARP-1 in human SKOV3 cells assessed as decrease in MCM3 protein expression level at 2.5 to 10 uM incubated for 48 hrs by western blot analysis. It is filed as cell-based. The following applies: SK-OV-3, dose 2.5-10 µM. A digest of the protocol:
as §2

Series [15] is described as follows: Cmax in Sprague-Dawley rat at 2 mg/kg, iv by LC/MS/MS analysis. It is filed as ADME, organism-based. More on the design: route intravenous, dose 2 mg/kg. The settings on record: in vivo. In a few lines:
as §1

Series [16] is described as follows: AUC (0 to infinity) in Sprague-Dawley rat at 2 mg/kg, iv by LC/MS/MS analysis. Also noted: route intravenous, time infinity, dose 2 mg/kg. The settings on record: in vivo. The class given is ADME, organism-based.
In series [17] the test system is SK-OV-3. As to the kind of experiment: Induction of autophagy in human SKOV3 cells assessed as LC3-II protein expression at 10 uM incubated for 48 hrs by western blot analysis. It is filed as functional, cell-based. In a few lines:
(§3)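 SK-OV-3 cells in 6-well plates treated 48 h. Lysates separated by 8-15% SDS-PAGE and transferred to PVDF. Membranes blocked in 5% milk and probed overnight at 4 °C with LC3 or Beclin 1 antibodies. HRP secondary applied 1 h at room temperature; detection by ECL.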

Series [18] deals with SK-OV-3. As to the kind of experiment: Antitumor activity against human SKOV3 cells xenografted in Balb/c nude mouse assessed as increase in gamma-H2AX expression in tumor at 25 to 50 mg/kg, po for 21 days by immunohistochemistry analysis. It is filed as functional, organism-based. The settings on record: dose 25-50 mg/kg, time 21.0 day. A digest of the protocol: (§4)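 SK-OV-3 xenografts in female BALB/c nude mice were dosed orally at 25 or 50 mg/kg in 0.5% CMC-Na for 21 days. Tumours were then snap-frozen in liquid nitrogen or fixed in 10% neutral-buffered formalin. Analysis used western blotting, H&E and immunohistochemistry on paraffin sections (Ki67, γ-H2AX).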

Series [19] is described as follows: Toxicity in Balb/c nude mouse xenografted with human SKOV3 cells assessed as histological changes in kidney at 25 to 50 mg/kg, po for 21 days by H and E staining based microscopic analysis. The settings on record: in vivo, 504 h, dose 25-50 mg/kg, time 21 day. It is filed as organism-based. A digest of the protocol: as §4
Series [20] concerns the target Poly [ADP-ribose] polymerase 2 (Homo sapiens, UniProt Q9UGN5). As to the kind of experiment: Inhibition of human recombinant N-terminal GST-tagged PARP-2 expressed in Baculovirus infected Sf9 cells assessed as reduction in NAD+-dependent ADP ribosylation using histone mixture (H2A and H2B) as substrate in presence of activated DNA incubated for 30 mins by chemiluminescence assay.

Series [21] deals with SK-OV-3. As to the kind of experiment: Induction of autophagy in human SKOV3 cells assessed as increase in Beclin-1 protein level at 10 uM incubated for 48 hrs by western blot analysis. It is filed as functional, cell-based. In a few lines:
as §3

T1 sequence (P09874 whole entry): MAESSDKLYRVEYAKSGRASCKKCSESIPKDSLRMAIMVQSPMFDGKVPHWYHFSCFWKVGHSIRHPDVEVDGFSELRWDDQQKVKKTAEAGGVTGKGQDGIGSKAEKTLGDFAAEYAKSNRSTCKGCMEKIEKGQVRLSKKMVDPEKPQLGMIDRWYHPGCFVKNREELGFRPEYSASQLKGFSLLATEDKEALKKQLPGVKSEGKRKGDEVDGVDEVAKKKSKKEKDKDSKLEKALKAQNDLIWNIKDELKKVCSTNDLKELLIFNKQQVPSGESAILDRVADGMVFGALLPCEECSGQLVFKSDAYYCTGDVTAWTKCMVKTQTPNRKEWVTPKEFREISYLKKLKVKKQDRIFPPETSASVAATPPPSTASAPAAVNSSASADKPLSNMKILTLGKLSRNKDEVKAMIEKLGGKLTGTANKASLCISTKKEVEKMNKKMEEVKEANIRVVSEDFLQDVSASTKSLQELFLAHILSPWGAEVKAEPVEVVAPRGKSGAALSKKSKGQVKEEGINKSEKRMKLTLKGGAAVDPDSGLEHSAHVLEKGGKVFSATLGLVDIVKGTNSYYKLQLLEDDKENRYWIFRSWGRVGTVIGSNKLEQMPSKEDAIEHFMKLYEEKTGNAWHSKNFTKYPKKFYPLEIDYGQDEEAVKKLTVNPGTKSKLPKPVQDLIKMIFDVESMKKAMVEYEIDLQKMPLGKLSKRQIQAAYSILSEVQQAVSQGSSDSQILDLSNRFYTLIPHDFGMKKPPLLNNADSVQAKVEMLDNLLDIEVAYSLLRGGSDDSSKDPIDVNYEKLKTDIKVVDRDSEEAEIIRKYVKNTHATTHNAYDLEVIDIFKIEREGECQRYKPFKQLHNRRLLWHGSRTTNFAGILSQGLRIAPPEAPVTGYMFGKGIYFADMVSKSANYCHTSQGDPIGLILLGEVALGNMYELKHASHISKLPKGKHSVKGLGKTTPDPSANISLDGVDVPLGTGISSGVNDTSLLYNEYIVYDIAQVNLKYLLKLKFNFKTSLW
Poly [ADP-ribose] polymerase 2, sequence (Q9UGN5 whole entry): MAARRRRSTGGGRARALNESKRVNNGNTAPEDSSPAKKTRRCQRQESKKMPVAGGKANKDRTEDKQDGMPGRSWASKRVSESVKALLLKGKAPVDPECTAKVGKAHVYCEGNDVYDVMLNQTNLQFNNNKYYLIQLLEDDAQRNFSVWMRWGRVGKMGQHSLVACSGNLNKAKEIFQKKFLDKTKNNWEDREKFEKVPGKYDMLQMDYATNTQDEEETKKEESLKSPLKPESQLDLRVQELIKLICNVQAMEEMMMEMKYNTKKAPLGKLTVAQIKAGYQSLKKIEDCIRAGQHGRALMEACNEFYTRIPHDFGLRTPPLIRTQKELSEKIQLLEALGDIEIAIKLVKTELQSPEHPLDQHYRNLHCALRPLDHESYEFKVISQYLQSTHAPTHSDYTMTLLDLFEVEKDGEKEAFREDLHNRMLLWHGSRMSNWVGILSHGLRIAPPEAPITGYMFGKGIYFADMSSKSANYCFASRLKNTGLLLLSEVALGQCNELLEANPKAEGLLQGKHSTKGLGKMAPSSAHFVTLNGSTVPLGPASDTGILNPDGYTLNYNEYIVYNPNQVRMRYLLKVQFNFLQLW

`COc1cc(/C=N/NC(N)=S)c(Br)c(Br)c1OC`: the figures for the Cmax in series [1] and in series [15] were 19.9 nM and 1250 nM, respectively. Further, the values for the half-inhibitory concentration (IC50) in [2] and in series [20] were 29.5 nM and greater than 1000 nM, respectively. Moreover, the clearance (in general, a measure of how efficiently the substance is removed, as volume per time) in series [3] is 88.7 mL/min/kg. Also, the result in series [4], in series [7], in [9], in series [13], in [17] and in series [18] was Active. Besides, the result in series [21] was Active. The Activity result in series [5], in series [8] and in series [19] was “Non-Toxic” throughout. The inhibition (in general, the relative decrease from the control value, in per cent) at 48 h, 20 µM in [6] is 89.9%. Also, the “fold change (FC)” value in series [10] is on record as 2.51. The inhibition result in [11] and in series [14] was “Active” in each case. Further, in series [12], the LD50 (commonly the dose expected to kill half of the subjects tested) at 336 h was 1000 mg/kg. Further, the exposure (AUC) (in general, concentration integrated over time) in [16] was 0.886 µM·h.
